Source: ChEMBL document CHEMBL1156074, “Diazo transfer-click reaction route to new, lipophilic teicoplanin and ristocetin aglycon derivatives with high antibacterial and anti-influenza virus activity: an aggregation and receptor binding study” (J Med Chem, 2009)
Converted amounts (≈) assume the structure as drawn. The source made the active and inactive calls.

Tests used:
[1] = system: Enterococcus faecalis; test: Antibacterial activity against vancomycin and teicoplanin-resistant Enterococcus faecalis 15376 harboring vanA gene after 18 hrs by broth microdilution method; type: functional; conditions: Enterococcus faecalis, 15376, 18 h
[2] = system: Staphylococcus aureus; test: Bactericidal activity against methicillin-sensitive Staphylococcus aureus ATCC 33591 after overnight incubation; type: functional
[3] = system: Influenza B virus; test: Antiviral activity against Influenza B virus (B/Hong Kong/5/72) assessed as inhibition of virus-induced cytopathic effect at highest concentration by cell-based assay; type: functional; conditions: B/Hong Kong/05/1972
Summary of the method: (§1)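 Virus-induced cytopathic effect is scored visually in infected cell cultures. EC50 is defined as the compound concentration producing 50% inhibition of the CPE. A compound is recorded as not active when there is no inhibition at the highest concentration tested or at a subtoxic concentration.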

[4] = system: H3N2 subtype; test: Antiviral activity against Influenza A virus (A/Hong Kong/7/87(H3N2)) assessed as cell viability at subtoxic concentration by cell-based MTS assay; type: functional, organism-based; conditions: A/Hong Kong/7/1987(H3N2)
[5] = system: Staphylococcus epidermidis; test: Antibacterial activity against Staphylococcus epidermidis after 18 hrs by broth microdilution method; type: functional
[6] = system: Influenza B virus; test: Antiviral activity against Influenza B virus (B/Hong Kong/5/72) assessed as cell viability at subtoxic concentration by cell-based MTS assay; type: functional; conditions: B/Hong Kong/05/1972
[7] = system: Staphylococcus aureus; test: Antibacterial activity against methicillin-sensitive Staphylococcus aureus ATCC 29213 after 18 hrs by broth microdilution method; type: functional; conditions: ATCC 29213, 18 h
[8] = system: Staphylococcus aureus; test: Bactericidal activity against methicillin-sensitive Staphylococcus aureus ATCC 29213 after overnight incubation; type: functional
[9] = system: Staphylococcus aureus; test: Antibacterial activity against methicillin-sensitive Staphylococcus aureus ATCC 33591 after 18 hrs by broth microdilution method; type: functional; conditions: ATCC 33591, 18 h
[10] = system: Enterococcus faecalis; test: Antibacterial activity against vancomycin-resistant and teicoplanin-sensitive Enterococcus faecalis ATCC 51299 harboring vanB gene after 18 hrs by broth microdilution method; type: functional; conditions: ATCC 51299, 18 h
[11] = system: Influenza A virus; test: Antiviral activity against Influenza A virus (A/Puerto Rico/8/34(H1N1)) assessed as inhibition of virus-induced cytopathic effect at highest concentration by cell-based assay; type: functional, organism-based; conditions: A/Puerto Rico/8/1934(H1N1); summary of the method: as §1
[12] = system: Influenza A virus; test: Antiviral activity against Influenza A virus (A/Puerto Rico/8/34(H1N1)) assessed as cell viability at subtoxic concentration by cell-based MTS assay; type: functional, organism-based; conditions: A/Puerto Rico/8/1934(H1N1)
[13] = system: Staphylococcus epidermidis; test: Antibacterial activity against biofilm of Staphylococcus epidermidis ATCC 35984 after 18 hrs by broth microdilution method; type: functional; conditions: RP62A
[14] = system: Enterococcus faecalis; test: Bactericidal activity against vancomycin and teicoplanin-resistant Enterococcus faecalis 15376 harboring vanA gene after overnight incubation; type: functional
[15] = system: Bacillus subtilis; test: Bactericidal activity against Bacillus subtilis ATCC 6633 after overnight incubation; type: functional
[16] = system: Bacillus subtilis; test: Antibacterial activity against Bacillus subtilis ATCC 6633 after 18 hrs by broth microdilution method; type: functional; conditions: ATCC 6633, 18 h
[17] = system: Staphylococcus epidermidis; test: Bactericidal activity against biofilm of Staphylococcus epidermidis ATCC 35984 after overnight incubation; type: functional; conditions: RP62A
[18] = system: Enterococcus faecalis; test: Bactericidal activity against vancomycin and teicoplanin-sensitive Enterococcus faecalis ATCC 29212 after overnight incubation; type: functional
[19] = system: H3N2 subtype; test: Antiviral activity against Influenza A virus (A/Hong Kong/7/87(H3N2)) assessed as inhibition of virus-induced cytopathic effect at highest concentration by cell-based assay; type: functional, organism-based; conditions: A/Hong Kong/7/1987(H3N2); summary of the method: as §1
[20] = system: Enterococcus faecalis; test: Bactericidal activity against vancomycin-resistant and teicoplanin-sensitive Enterococcus faecalis ATCC 51299 harboring vanB gene after overnight incubation; type: functional
[21] = system: Staphylococcus epidermidis; test: Bactericidal activity against Staphylococcus epidermidis after overnight incubation; type: functional
[22] = system: Enterococcus faecalis; test: Antibacterial activity against vancomycin and teicoplanin-sensitive Enterococcus faecalis ATCC 29212 after 18 hrs by broth microdilution method; type: functional; conditions: ATCC 29212, 18 h

| SMILES | MIC [1] | MBC [2] | inhibition [3] | inhibition [4] | MIC [5] | inhibition [6] | MIC [7] | MBC [8] | MIC [9] | MIC [10] | inhibition [11] | inhibition [12] | MIC [13] | MBC [14] | MBC [15] | MIC [16] | MBC [17] | MBC [18] | MBC [20] | MIC [22] | further results |
| --- | --- | --- | --- | --- | --- | --- | --- | --- | --- | --- | --- | --- | --- | --- | --- | --- | --- | --- | --- | --- | --- |
| CCCCCCCCCCOCc1cn([C@H]2C(=O)N[C@@H]3Cc4ccc(c(Cl)c4)Oc4cc5cc(c4O)Oc4ccc(cc4Cl)[C@@H](O)[C@@H]4NC(=O)[C@H](NC(=O)[C@@H]5NC(=O)[C@@H](NC3=O)c3cc(O)cc(c3)Oc3cc2ccc3O)c2ccc(O)c(c2)-c2c(O)cc(O)cc2[C@H](C(=O)OC)NC4=O)nn1 | 128 µg/mL (≈ 89.2 µM) | 256 µg/mL (≈ 178 µM) | inactive | inactive | 16 µg/mL (≈ 11.1 µM) | inactive | 128 µg/mL (≈ 89.2 µM) | 256 µg/mL (≈ 178 µM) | 64 µg/mL (≈ 44.6 µM) | 64 µg/mL (≈ 44.6 µM) | inactive | inactive | 256 µg/mL (≈ 178 µM) | 256 µg/mL (≈ 178 µM) | 0.5 µg/mL (≈ 0.348 µM) | 0.5 µg/mL (≈ 0.348 µM) | 256 µg/mL (≈ 178 µM) | 128 µg/mL (≈ 89.2 µM) | 256 µg/mL (≈ 178 µM) | 32 µg/mL (≈ 22.3 µM) | inhibition [19]: inactive; MBC [21]: 64 µg/mL (≈ 44.6 µM) |
| CC(=O)N[C@H]1[C@H](O[C@@H]2c3ccc(c(Cl)c3)Oc3cc4cc(c3O)Oc3ccc(cc3Cl)C[C@H]3NC(=O)[C@H](n5cc(COc6ccc(-c7ccccc7)cc6)nn5)c5ccc(O)c(c5)Oc5cc(O)cc(c5)[C@H](NC3=O)C(=O)N[C@H]4C(=O)N[C@H]3C(=O)N[C@@H]2C(=O)N[C@@H](C(=O)O)c2cc(O)cc(O)c2-c2cc3ccc2O)O[C@H](CO)[C@@H](O)[C@@H]1O | 0.5 µg/mL (≈ 0.306 µM) | 0.25 µg/mL (≈ 0.153 µM) | – | – | 0.5 µg/mL (≈ 0.306 µM) | – | 0.5 µg/mL (≈ 0.306 µM) | 0.25 µg/mL (≈ 0.153 µM) | 0.5 µg/mL (≈ 0.306 µM) | 0.5 µg/mL (≈ 0.306 µM) | – | – | 0.5 µg/mL (≈ 0.306 µM) | 0.25 µg/mL (≈ 0.153 µM) | 0.25 µg/mL (≈ 0.153 µM) | 0.5 µg/mL (≈ 0.306 µM) | – | 0.25 µg/mL (≈ 0.153 µM) | 0.25 µg/mL (≈ 0.153 µM) | 0.5 µg/mL (≈ 0.306 µM) | – |
| COC(=O)[C@@H]1NC(=O)[C@H]2NC(=O)[C@H](NC(=O)[C@@H]3NC(=O)[C@H]4NC(=O)[C@@H](Cc5ccc(c(Cl)c5)Oc5cc3cc(c5O)Oc3ccc(cc3Cl)[C@H]2O)NC(=O)[C@H](N=[N+]=[N-])c2ccc(O)c(c2)Oc2cc(O)cc4c2)c2ccc(O)c(c2)-c2c(O)cc(O)cc21 [METHYL ESTER OF AZIDO TEICOPLANIN AGLYCON] | 128 µg/mL (≈ 103 µM) | 256 µg/mL (≈ 207 µM) | inactive | inactive | 64 µg/mL (≈ 51.7 µM) | inactive | 64 µg/mL (≈ 51.7 µM) | 256 µg/mL (≈ 207 µM) | 64 µg/mL (≈ 51.7 µM) | 128 µg/mL (≈ 103 µM) | inactive | inactive | 64 µg/mL (≈ 51.7 µM) | 256 µg/mL (≈ 207 µM) | 4 µg/mL (≈ 3.23 µM) | 2 µg/mL (≈ 1.61 µM) | 256 µg/mL (≈ 207 µM) | 256 µg/mL (≈ 207 µM) | 256 µg/mL (≈ 207 µM) | 128 µg/mL (≈ 103 µM) | inhibition [19]: inactive; MBC [21]: 256 µg/mL (≈ 207 µM) |
| CC(=O)N[C@H]1[C@H](O[C@@H]2c3ccc(c(Cl)c3)Oc3cc4cc(c3O)Oc3ccc(cc3Cl)C[C@H]3NC(=O)[C@H](N=[N+]=[N-])c5ccc(O)c(c5)Oc5cc(O)cc(c5)[C@H](NC3=O)C(=O)N[C@H]4C(=O)N[C@H]3C(=O)N[C@@H]2C(=O)N[C@@H](C(=O)O)c2cc(O)cc(O)c2-c2cc3ccc2O)O[C@H](CO)[C@@H](O)[C@@H]1O | > 256 µg/mL | 2 µg/mL (≈ 1.4 µM) | inactive | inactive | 4 µg/mL (≈ 2.8 µM) | inactive | 8 µg/mL (≈ 5.6 µM) | 8 µg/mL (≈ 5.6 µM) | 4 µg/mL (≈ 2.8 µM) | 64 µg/mL (≈ 44.8 µM) | inactive | inactive | 16 µg/mL (≈ 11.2 µM) | – | 32 µg/mL (≈ 22.4 µM) | 64 µg/mL (≈ 44.8 µM) | 16 µg/mL (≈ 11.2 µM) | 32 µg/mL (≈ 22.4 µM) | 32 µg/mL (≈ 22.4 µM) | 32 µg/mL (≈ 22.4 µM) | inhibition [19]: inactive; MBC [21]: 4 µg/mL (≈ 2.8 µM) |
| CCCCCCCCCCOCc1cn([C@H]2C(=O)N[C@@H]3Cc4ccc(c(Cl)c4)Oc4cc5cc(c4O)Oc4ccc(cc4Cl)[C@@H](O[C@@H]4O[C@H](CO)[C@@H](O)[C@H](O)[C@H]4NC(C)=O)[C@@H]4NC(=O)[C@H](NC(=O)[C@@H]5NC(=O)[C@@H](NC3=O)c3cc(O)cc(c3)Oc3cc2ccc3O)c2ccc(O)c(c2)-c2c(O)cc(O)cc2[C@H](C(=O)OC)NC4=O)nn1 | 2 µg/mL (≈ 1.22 µM) | 0.5 µg/mL (≈ 0.305 µM) | inactive | inactive | 1 µg/mL (≈ 0.61 µM) | inactive | 1 µg/mL (≈ 0.61 µM) | 1 µg/mL (≈ 0.61 µM) | 0.5 µg/mL (≈ 0.305 µM) | 2 µg/mL (≈ 1.22 µM) | inactive | inactive | 1 µg/mL (≈ 0.61 µM) | 256 µg/mL (≈ 156 µM) | 4 µg/mL (≈ 2.44 µM) | 2 µg/mL (≈ 1.22 µM) | 1 µg/mL (≈ 0.61 µM) | 256 µg/mL (≈ 156 µM) | 128 µg/mL (≈ 78.1 µM) | 2 µg/mL (≈ 1.22 µM) | inhibition [19]: inactive; MBC [21]: 1 µg/mL (≈ 0.61 µM) |
